Source: PubChem BioAssay (several laboratories)
Shown are actives, neighbours in structure and some others; about 4.7% of the full set was active somewhere.
MT1-MMP act inh: inhibitors of human MT1-MMP activation; 0.061% of 360,000 active; P50281; HT1080 RFP-PRO-GFP cells, GFP/RFP ratio fluorescence, overnight; percent of plate control window, DMSO zero; GFP/RFP ratio change, % at 20 µM; AID 651647;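 active means GFP/RFP ratio change of at least 30% with cell ATP level not reduced by more than half and red fluorescence within 50% of control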
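Assay system: HT1080 cells carrying an RFP-PRO-GFP reporter | Dosing: Single dose of 20 µM compound, 1% DMSO final | Incubation: Cells overnight before dosing, compound overnight, 37 °C, 5% CO2 | Evaluation: GFP/RFP fluorescence ratio | Control set: DMSO and RFP-L50D-GFP cell wells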
GRIN3A LBD mod: modulators (binders) of human NR3A ligand-binding domain. NR3A LBD differential scanning fluorimetry, Tm shift; 0% = protein alone, 100% = glycine-bound protein. Tm shift relative to glycine control, % at 25 µM. 2.5% of 340,000 active. AID 1259313;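 active means melting temperature shift of at least 10% of the positive control shift, at one fixed dose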
SKN-1 inh: C. elegans SKN-1 inhibition | C. elegans VP596 Pgst-4::GFP/RFP ratio, acrylamide-induced, 24 h | inhibition, % at 21.8 µM | 0.49% of 360,000 active;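 active means interference check ratio from 0.5 to 1.5 plus GFP to RFP signal ratio inhibition reaching or exceeding a fixed threshold, cut at about 30% in these data, passing the limit was not always enough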
ADAM17 inh: inhibits human ADAM17; P78536; recombinant ADAM17, EDANS/DABCYL FRET peptide cleavage; inhibition, % at 6.95 µM; 0.83% of 370,000 active; AID 720648;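 active means inhibition above the mean of compounds lying between control limits plus 3 SD, set per campaign, cut at about 8.5% in these data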;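 further: 0% = DMSO-only wells as the low control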
ADAM10 inh: ADAM10 inhibition, QFRET primary screen; recombinant ADAM10, EDANS/DABCYL FRET peptide cleavage, 3 h; O14672; 0.62% of 370,000 active; AID 720582; inhibition, % at 7 µM;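 active means inhibition above a per-campaign cutoff equal to the mean of compounds falling between control-based bounds plus 3 SD, cut at about 20% in these data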;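 further: 0% = DMSO wells while the 100% control is not disclosed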
Target sequence (O14672 214-748 limits assumed): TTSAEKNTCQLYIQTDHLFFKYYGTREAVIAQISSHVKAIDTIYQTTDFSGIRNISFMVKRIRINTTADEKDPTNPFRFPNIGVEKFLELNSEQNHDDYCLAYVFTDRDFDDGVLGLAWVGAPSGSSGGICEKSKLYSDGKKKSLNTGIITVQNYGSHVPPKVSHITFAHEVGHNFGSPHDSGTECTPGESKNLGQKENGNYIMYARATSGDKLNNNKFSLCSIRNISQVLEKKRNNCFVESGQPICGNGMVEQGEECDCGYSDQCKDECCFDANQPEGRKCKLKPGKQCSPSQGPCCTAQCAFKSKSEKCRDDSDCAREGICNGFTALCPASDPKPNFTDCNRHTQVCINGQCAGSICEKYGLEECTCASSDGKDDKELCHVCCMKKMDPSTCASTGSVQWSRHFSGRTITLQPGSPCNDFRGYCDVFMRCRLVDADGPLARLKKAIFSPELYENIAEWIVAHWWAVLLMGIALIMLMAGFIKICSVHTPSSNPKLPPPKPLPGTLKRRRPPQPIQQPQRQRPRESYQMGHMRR
MPTP inh: permeability transition pore inhibition; isolated mouse mitochondria, Ca2+ swelling absorbance, 30 min; inhibition, % at 10 µM; 1.4% of 360,000 active; AID 602449;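 active means inhibition of 50% or more, scaled per plate between neutral and stimulator controls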;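 further: 0% = DMSO wells given calcium and 100% = 1 mM EGTA wells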
The depositor's hits bear a star; i = inactive; · = no result shown.

SMILES	MT1-MMP act inh	GRIN3A LBD mod	SKN-1 inh	ADAM17 inh	ADAM10 inh	MPTP inh
Cc1ccc(CC(=O)Nc2cccc(C(=O)Nc3c(C)n(C)n(-c4ccccc4)c3=O)c2)cc1C	9	·	13	-2	-3	1
CC(C)C(=O)Nc1ccc(C(=O)N/N=C/c2cc(Br)cc(Br)c2O)cc1	-12	31*	-4	-10	-6	7
Cc1cccc(NNC(N)=S)c1C	2	0	-13	-5	-5	-2
Cc1ccc2ccccc2c1C(O)c1ncc(-c2ccc(C(F)(F)F)cc2)[nH]1 (centres undefined)	6	·	10	7	10	4
N#CC1=C(N)Oc2c(O)cc3ccccc3c2C1c1ccsc1 (centres undefined)	-2	12*	13	8	12	6
CCOc1ccc(NC(=O)Nc2cccnc2)cc1	-1	3	-3	3	11	0
Cc1onc(-c2ccccc2)c1C(=O)OCC(=O)Nc1cccc(Cl)c1	5	13*	21	8	5	12
C[C@@H]1CN([C@H](C)CO)C(=O)c2cc(NC(=O)Nc3cccc4ccccc34)ccc2O[C@H]1CN(C)Cc1ccc(C(F)(F)F)cc1	2	23*	-3	-10	-34	0
O=C(N[C@H]1C/C=C\C[C@@H](CC(=O)N(CCO)Cc2ccccc2)C(=O)N2CCC[C@H]2COC1=O)OCC1c2ccccc2-c2ccccc21	-2	-1	4	-4	-9	-1
COc1cc(/C=N/NC(=O)c2cccc(C)c2)ccc1OCC(=O)Nc1ccccc1	3	19*	7	1	1	-5
CSCCC(NC(=O)c1ccccc1)C(=O)N(C)CC(=O)Nc1ccc(N2CCOCC2)cc1 (centres undefined)	3	13*	-12	-3	-8	-2
CCCCC#Cc1cncc(C(=O)NN)c1	-7	0	-19	-3	3	1
O/C(=C\c1ccc2ccccc2n1)c1ccc(O)cc1O	-63	35*	9	8	9	1
COc1ccc(OC)c(NC(=O)c2cc(-c3cc(C)c(C)cc3O)n[nH]2)c1	7	41*	15	-4	-7	2
CCN1C(=O)CC2CCCC1C2 (centres undefined)	0	11*	3	-2	2	1
CCN(CC)S(=O)(=O)c1ccc(OCC2CCCCO2)c([N+](=O)[O-])c1 (centres undefined)	4	0	-2	-2	-3	-3
CCOC(=O)C(/C(C)=N/NC(=O)C1CC1c1ccccc1)C(C)C (centres undefined)	-4	16*	0	2	9	-2
COC(=O)Cn1ncn2cccc2c1=O	2	1	-5	-4	-6	-4
CC(C)OC(=O)n1c(=S)oc2ccccc21	9	1	1	1	8	0
COc1ccc2c(c1)OC[C@H]1[C@H]2N2C(=O)c3ccc(C)cc3NC(=O)[C@@]2(C)[C@H]1c1ccccc1	-13	-5	22	9.6*	16	-2
Cn1c2ccccc2c2cc(/C=N/NC(=O)c3ccc(N)cc3)ccc21	8	17*	6	-67	-218	0
CCn1nc(CCC(=O)O)c2ccccc2c1=O	-6	1	41*	-1	-1	1
Cc1ccc(NC(=O)c2sc3ncn(CC(=O)N4CCN(c5ccccn5)CC4)c(=O)c3c2C)cc1F	5	10	19	1	10	-1
Oc1ccccc1/C=N/Nc1ccccc1	-6	13*	10	-1	-6	32
COc1ccc(OC)c(NC(=O)CN2C(=O)C(=O)N(Cc3ccccc3)C2=O)c1	4	0	-2	-5	-11	0
SMILES	MT1-MMP act inh	GRIN3A LBD mod	SKN-1 inh	ADAM17 inh	ADAM10 inh	MPTP inh
CCN(CC)CCNC(=O)c1cc2c(=O)n(C)c3ccccc3c2n1C	2	-1	2	-26	-93	-1
Cc1cc2oc(C(=O)Nc3ccc(S(N)(=O)=O)cc3)c(C)c2cc1Cl	5	24*	10	-6	-1	4
Cc1ccc(C(=O)CSc2nc3ccccc3o2)cc1	3	17*	6	-1	6	-1
CCC(=O)N1CCN(c2nc3ccc(Br)cc3s2)CC1	0	2	43*	-5	-5	-2
CCc1c(C)c2cc(Cl)c(O)c(CN(CC)CC)c2oc1=O	8	0	10	i	i	0
CC(=O)NC(Cc1ccc(F)cc1)C(=O)N1CCN(C(=O)NCc2ccccc2)CC1 (centres undefined)	10	-1	49*	2	1	1
Cc1ccccc1NC(=O)CC1SC(=O)N(c2ccccc2)C1=O (centres undefined)	-1	2	1	0	18	0
COc1ccc(N2CCN(C(=O)c3ccc4[nH]c(C)c(C)c4c3)CC2)cc1	-2	1	8	0	6	0
